Reference: ChEMBL document CHEMBL1148581, “Antimalarial and antiplasmodial activities of norneolignans. Syntheses and SAR” (J Med Chem, 2006)
In brackets after ≈: the same amount, converted by molar mass. Activity calls are given as the source filed them. No cut-off for these calls is given here.

Each compound was assayed on Plasmodium falciparum (assay: Antiplasmodial activity against Plasmodium falciparum 3D7). Conditions: not given.
Format: functional, organism-based
In short: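 Desjardins [³H]phenylalanine incorporation method (Ziegler modification). Parasitized erythrocytes (blood type 0, 5% hematocrit, 2-3% parasitemia) mixed with compounds in RPMI 1640/HEPES with 0.45% Albumax II, L-glutamine, hypoxanthine, gentamicin; final DMSO ≤0.5%. 24 h at 37 °C under 93% N₂/5% CO₂/2% O₂, then label added for further 24 h; filter-harvested, scintillation counted. Three experiments, each in triplicate; IC50.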

Row | IC50 [µg/mL] | Structure (SMILES)
1 | 4.1 (≈ 11.8 µM) | CCC(/C=C/c1ccccc1CN(C)C)c1ccc(Cl)cc1Cl (configuration not stated)
2 | 3.9 (≈ 11.8 µM) | CCC(/C=C/c1ccc(OC)c(OC)c1OC)c1cccc(F)c1 (configuration not stated)
3 | 5.4 (≈ 14.9 µM) | CCC(/C=C/c1ccccc1Br)c1ccc(OC)cc1OC (configuration not stated)
4 | 6.9 (≈ 18.8 µM) | COc1ccc(C2CC(c3ccc(Cl)cc3Cl)OC2C)c(OC)c1 (configuration not stated)
5 | 1.5 (≈ 4.29 µM) | C=CC(/C=C/c1ccc(Cl)cc1Cl)c1ccc(OC)cc1OC (configuration not stated)
6 | 8.8 (≈ 24.5 µM) | C=CC(/C=C/c1ccccc1Br)c1ccc(OC)cc1OC (configuration not stated)
7 | 10 (≈ 39 µM) | C=CC(/C=C/c1ccc(F)cc1)c1ccc(F)cc1 (configuration not stated)
8 | 9.5 (≈ 30.4 µM) | C=CCOc1ccc(CCCc2ccc(OC)cc2OC)cc1
9 | 6 (≈ 20 µM) | CCC(/C=C/c1ccccc1F)c1cc(OC)cc(OC)c1 (configuration not stated)
10 | 6 (≈ 18.3 µM) | C=CC(/C=C/c1ccc(OC)c(OC)c1OC)c1cccc(F)c1 (configuration not stated)
11 | 4 (≈ 11.8 µM) | C=CCOc1ccc(/C=C/C(CC)c2ccc(OC)cc2OC)cc1 (configuration not stated)
12 | 5.2 (≈ 15.4 µM) | C=CCOc1ccc(CCC(C=C)c2ccc(OC)cc2OC)cc1 (configuration not stated)
13 | 7 (≈ 20 µM) | C=CC(/C=C/c1ccc(OC)cc1OC)c1ccc(Cl)cc1Cl (configuration not stated)
14 | 7 (≈ 22.1 µM) | C=CC(/C=C/c1ccc(F)cc1F)c1ccc(OC)cc1OC (configuration not stated)
15 | 3 (≈ 8.81 µM) | C=CCOc1ccc(CCC(CC)c2ccc(OC)cc2OC)cc1 (configuration not stated)
16 | 6 (≈ 20.1 µM) | C=CC(/C=C/c1ccccc1F)c1cc(OC)cc(OC)c1 (configuration not stated)

Row | IC50 [µg/mL] | Structure (SMILES)
17 | 16 (≈ 45.1 µM) | C=CCOc1ccc(C(O)CC(C=C)c2ccc(OC)cc2OC)cc1 (configuration not stated)
18 | 13 (≈ 50.3 µM) | CCC(/C=C/c1ccc(F)cc1)c1ccc(F)cc1 (configuration not stated)
19 | 2.7 (≈ 7.37 µM) | C=CCOc1ccc(/C=C/C(CCCC)c2ccc(OC)cc2OC)cc1 (configuration not stated)
20 | 7 (≈ 20.8 µM) | C=CCOc1ccc(/C=C/C(C=C)c2ccc(OC)cc2OC)cc1 (configuration not stated)
21 | 3.9 (≈ 12.3 µM) | CCC(/C=C/c1ccc(F)cc1F)c1ccc(OC)cc1OC (configuration not stated)
22 | 3 (≈ 7.95 µM) | COc1ccc(C2CC(c3ccccc3Br)OC2C)c(OC)c1 (configuration not stated)
23 | 8.2 (≈ 23 µM) | C=CC(/C=C/c1ccccc1C(F)(F)F)c1ccc(Cl)cc1Cl (configuration not stated)
24 | 14 (≈ 55.5 µM) | C=C[C@H](/C=C/c1ccc(O)cc1)c1ccc(O)cc1
25 | 6 (≈ 17.1 µM) | CCC(/C=C/c1ccc(OC)cc1OC)c1ccc(Cl)cc1Cl (configuration not stated)
26 | 2.2 (≈ 5.97 µM) | C=CCOc1ccc(CCC(CCCC)c2ccc(OC)cc2OC)cc1 (configuration not stated)
27 | 6 (≈ 16.7 µM) | CCC(/C=C/c1ccccc1C(F)(F)F)c1ccc(Cl)cc1Cl (configuration not stated)
28 | 4.2 (≈ 12 µM) | CCC(/C=C/c1ccc(Cl)cc1Cl)c1ccc(OC)cc1OC (configuration not stated)
29 | 13 (≈ 51.5 µM) | C=CC(/C=C/c1ccc(O)cc1)c1ccc(O)cc1 (racemic)
30 | 3 (≈ 8.66 µM) | C=CC(/C=C/c1ccccc1CN(C)C)c1ccc(Cl)cc1Cl (configuration not stated)
31 | 20 (≈ 79.3 µM) | C=C[C@@H](/C=C/c1ccc(O)cc1)c1ccc(O)cc1

The compounds below were run on Mus musculus (assay: Antimalarial activity in NMRI mice (Mus musculus) infected with Plasmodium berghei K173 at 25 mg/kg). Conditions: not given.
Format: functional
In short: (§1)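 Mice inoculated day 0 with 1×10⁶ P. berghei K173-infected red cells in 0.2 mL 0.9% saline; five mice per group. At day 4 (parasitemia 2-9%), ip dosing in 0.9% saline with 10% Tween 80, pH 4.5, on days 4 and 5; control group untreated or vehicle-injected. Day-5 tail-vein blood smear, Giemsa-stained, infected cells counted microscopically; % inhibition versus control.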

Row | Structure (SMILES) | inhibition in vivo at 25 mg/kg [%]
32 | C=CC(/C=C/c1ccc(Cl)cc1Cl)c1ccc(OC)cc1OC (configuration not stated) | 57
33 | C=CCOc1ccc(CCC(CCCC)c2ccc(OC)cc2OC)cc1 (configuration not stated) | 25

These compounds were tested on Mus musculus (assay: Antimalarial activity in NMRI mice (Mus musculus) infected with Plasmodium berghei K173 at 50 mg/kg). Conditions: not given.
Format: functional
In short: as §1

Row | Structure (SMILES) | inhibition in vivo at 50 mg/kg [%]
34 | C=CCOc1ccc(CCC(CCCC)c2ccc(OC)cc2OC)cc1 (configuration not stated) | 49

These compounds were tested on Mus musculus (assay: Antimalarial activity in NMRI mice (Mus musculus) infected with Plasmodium berghei K173 at 100 mg/kg). Conditions: not given.
Format: functional
In short: as §1

Row | Structure (SMILES) | inhibition in vivo at 100 mg/kg [%]
35 | C=CCOc1ccc(CCC(CCCC)c2ccc(OC)cc2OC)cc1 (configuration not stated) | 59

Species: Oryctolagus cuniculus
Assay: Inhibitory activity against SERCA in rabbit muscle at 3.5 ug/mL
Format: tissue-based
Conditions: Muscle tissue

Row | Structure (SMILES) | inhibition
36 | C=CC(/C=C/c1ccc(Cl)cc1Cl)c1ccc(OC)cc1OC (configuration not stated) | inactive
37 | C=CCOc1ccc(CCC(CCCC)c2ccc(OC)cc2OC)cc1 (configuration not stated) | inactive
